Reference: ChEMBL document CHEMBL4665711, “Synthesis of (Z)-3-(arylamino)-1-(3-phenylimidazo[1,5-a]pyridin-1-yl)prop-2-en-1-ones as potential cytotoxic agents” (Bioorg Med Chem Lett, 2020)

What was measured:
[1] = Cytotoxicity against human lung cancer cells assessed as reduction in cell viability incubated for 48 hrs by MTT assay; assay type: functional; conditions: Lung cancer cell line
MDA-MB-231 = assay: Cytotoxicity against human MDA-MB-231 cells assessed as reduction in cell viability incubated for 48 hrs by MTT assay; assay type: functional, cell-based; conditions: MDA-MB-231, 48 h
Procedure, shortened: (§1)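 Cancer cell lines were exposed to drug for 48 h, and the 50% inhibitory concentration was determined. Values are averages of three individual experiments. A549, HCT-116, BT-474 and MDA-MB-231 are human lines; B16F10 is a murine melanoma line.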

B16-F10 = assay: Cytotoxicity against mouse B16-F10 cells assessed as reduction in cell viability incubated for 48 hrs by MTT assay; assay type: functional, cell-based; conditions: B16-F10, 48 h; procedure, shortened: as §1
HCT-116 = assay: Cytotoxicity against human HCT-116 cells assessed as reduction in cell viability incubated for 48 hrs by MTT assay; assay type: functional, cell-based; conditions: HCT-116, 48 h; procedure, shortened: as §1
BT-474 = assay: Cytotoxicity against human BT-474 cells assessed as reduction in cell viability incubated for 48 hrs by MTT assay; assay type: functional, cell-based; conditions: BT-474, 48 h; procedure, shortened: as §1
A549 = assay: Cytotoxicity against human A549 cells assessed as reduction in cell viability incubated for 48 hrs by MTT assay; assay type: functional, cell-based; conditions: A549, 48 h; procedure, shortened: as §1
[2] = Cytotoxicity against human lung cancer cells assessed as reduction in cell viability incubated for 24 hrs by MTT assay; assay type: functional; conditions: Lung cancer cell line
[3] = Cytotoxicity against human breast cancer cells assessed as reduction in cell viability incubated for 24 hrs by MTT assay; assay type: functional; conditions: Breast cancer cell line

Row | Structure (SMILES) | IC50 [1] [µM] | IC50 (MDA-MB-231) [µM] | IC50 (B16-F10) [µM] | IC50 (HCT-116) [µM] | IC50 (BT-474) [µM] | IC50 (A549) [µM] | GI50 [2] [µM] | GI50 [3] [µM]
1 | O=C(/C=C\Nc1ccc(O)cc1)c1cn(-c2ccccc2)nc1-c1ccc(F)cc1 | 1.5 |  |  |  |  |  |  | 
2 | O=C(/C=C\Nc1ccc(F)cc1)c1nc(-c2ccc(F)cc2)n2ccccc12 |  | 25.1 | > 30 | > 30 | 16.9 | 13.2 |  | 
3 | O=C1Nc2ccccc2/C1=C\c1nc(-c2ccccc2F)n2ccccc12 |  |  |  |  |  |  | 3.46 | 
4 | COC(=O)Nc1nc2cc(C(=O)c3cccs3)ccc2[nH]1 [NOCODAZOLE] |  | 1.83 | 3.12 | 2.82 | 2.72 | 3.63 |  | 
5 | COc1ccc(-c2nc(C(=O)/C=C\Nc3ccc(F)cc3)c3ccccn23)cc1 |  | > 30 | > 30 | > 30 | > 30 | > 30 |  | 
6 | COc1ccc(N/C=C\C(=O)c2nc(-c3ccc(C(F)(F)F)cc3)n3ccccc23)cc1OC |  | > 30 | > 30 | > 30 | > 30 | > 30 |  | 
7 | Fc1ccccc1-c1nc(-c2nc3ccc(C(F)(F)F)cc3[nH]2)c2ccccn12 |  |  |  |  |  |  |  | 1.37
8 | O=C(/C=C\Nc1cnc2ccccc2c1)c1nc(-c2ccc(C(F)(F)F)cc2)n2ccccc12 |  | > 30 | > 30 | > 30 | > 30 | > 30 |  | 
9 | COc1ccc(-c2nc(C(=O)/C=C\Nc3ccc4[nH]ccc4c3)c3ccccn23)cc1 |  | 28.7 | 5.12 | 17.4 | 13 | 4.8 |  | 
10 | O=C(/C=C\Nc1ccc(F)cc1)c1nc(-c2ccc(C(F)(F)F)cc2)n2ccccc12 |  | > 30 | > 30 | > 30 | > 30 | > 30 |  | 
11 | COc1ccc(N/C=C\C(=O)c2nc(-c3ccc(OC)cc3)n3ccccc23)cc1 |  | > 30 | 2.12 | > 30 | 15.4 |  |  | 
12 | O=C(/C=C\Nc1ccc2cc[nH]c2c1)c1nc(-c2ccc(C(F)(F)F)cc2)n2ccccc12 |  | > 30 | > 30 | > 30 | > 30 | > 30 |  | 
13 | COc1ccc(N/C=C\C(=O)c2nc(-c3ccc(F)cc3)n3ccccc23)cc1 |  | > 30 | 2.56 | > 30 | 15.7 | 19.2 |  | 
14 | COc1ccc(N/C=C\C(=O)c2nc(-c3ccccc3)n3ccccc23)cc1 |  | 28.2 | 1.79 | 7.01 | 12.8 | > 30 |  | 
15 | COc1ccc(N/C=C\C(=O)c2nc(-c3ccc(C(F)(F)F)cc3)n3ccccc23)cc1 |  | > 30 | > 30 | 7.72 | > 30 | 21.8 |  | 
16 | COc1ccc(-c2nc(C(=O)/C=C\Nc3ccc(Cl)cc3)c3ccccn23)cc1 |  | > 30 | 1.24 | > 30 | 37.3 |  |  | 
17 | O=C(/C=C\Nc1ccc2[nH]ccc2c1)c1nc(-c2ccc(C(F)(F)F)cc2)n2ccccc12 |  | 1.18 | 18.2 | 27.1 | 5.19 | 5.19 |  | 
18 | COc1ccc(N/C=C\C(=O)c2nc(-c3ccc(F)cc3)n3ccccc23)cc1OC |  | > 30 | > 30 | > 30 | > 30 | > 30 |  | 
19 | Cc1cc2cc(N/C=C\C(=O)c3nc(-c4ccc(F)cc4)n4ccccc34)ccc2[nH]1 |  | > 30 | > 30 | > 30 | > 30 | > 30 |  | 
20 | O=C(/C=C\Nc1cnc2ccccc2c1)c1nc(-c2ccccc2)n2ccccc12 |  | 12.3 | 3.78 | > 30 | 19.7 | > 30 |  | 
21 | O=C(/C=C\Nc1ccc(Cl)cc1)c1nc(-c2ccc(C(F)(F)F)cc2)n2ccccc12 |  | 3.84 | > 30 | 11.5 | 3.82 | 18.5 |  | 
